Consider two compounds from ChEMBL document CHEMBL1828528, “Acyclic nucleoside thiophosphonates as potent inhibitors of HIV and HBV replication” (Eur J Med Chem, 2011).

In general, CC50 refers to the concentration at which the toxic effect on the cells reaches its halfway point. Lower therefore signals greater toxicity to the cells.

Structures are written as SMILES.

In data set [1] the test system is Human immunodeficiency virus 1. Kind of data set: Ratio EC50 for PMPA to compound for HIV1 clade A/E isolate 2165 infected in human H9 cells assessed as inhibition of viral replication. The data set is classed as functional.
Data set [2] has as its system Human immunodeficiency virus 1. Kind of data set: Ratio EC50 for PMPA to compound for HIV1 clade D isolate 1649 infected in human H9 cells assessed as inhibition of viral replication. The data set is classed as functional.
Data set [3] can be described thus: (§1) Cytotoxicity against human CEM cells. The format is cell-based, CCRF-CEM. The note with it: CCRF-CEM (CEM) cells. In short, it runs like this:
(§2)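 Mock-infected CEM cells cultured alongside the anti-HIV assay with compound dilutions for 4 days at 37 °C. CC50 is the concentration inhibiting CEM cell proliferation by 50%.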

Data set [4] relates to Human immunodeficiency virus 1. Kind of data set: Ratio EC50 for PMPA to compound for HIV1 clade B isolate 2101 infected in human H9 cells assessed as inhibition of viral replication. The data set is classed as functional.
The nature of data set [5]: Stability of compound in complete culture medium assessed as compound degradation into 9-(2-Phosphonomethoxypropyl)-adenine after 24 hrs by HPLC analysis. The data set is classed as physicochemical. In short, it runs like this:
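Compound diluted to 0.1 mM final in one of two media and incubated at 37 °C: RPMI-1640 with 10% heat-inactivated FCS, or CEM-SS cell extract (soluble proteins 3 mg/mL in 10 mM Tris-HCl pH 7.4, 140 mM KCl). Aliquots were taken over time, frozen at −80 °C, then run on C18 reverse-phase HPLC with on-line filtration, TEAB/acetonitrile gradient and 260 nm detection. Degradation products were identified by co-injection.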

In data set [6] the test system is Human immunodeficiency virus 1. The data set is described as follows: Ratio EC50 for PMEA to compound for HIV1 clade B isolate 2056 infected in human H9 cells assessed as inhibition of viral replication. The format is functional. In short, it runs like this:
(§3)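 Ratio computed as EC50 of PMEA divided by EC50 of the test compound, both measured against the same clinical isolate in H9 cells.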

In a further data set the test system is Hepatitis B virus. The data set is described as follows: Ratio EC50 for PMEA to compound for Hepatitis B virus infected in human HepAD38 cells assessed as reduction in viral DNA level after 6 days by real time quantitative PCR analysis. The data set is classed as functional.
The test system of data set [7] is Human immunodeficiency virus 1. The data set is described as follows: Ratio EC50 for PMEA to compound for HIV1 clade A/E isolate 2165 infected in human H9 cells assessed as inhibition of viral replication. The data set is classed as functional. The method in brief: as §3
For another data set, the system named is CCRF-CEM. The description is as §1. The data set is classed as cell-based. The note with it: ccrf-cem. The method in brief: as §2
Data set [8] relates to Human immunodeficiency virus 1. Kind of data set: Ratio EC50 for PMEA to compound for HIV1 clade C isolate 2914 infected in human H9 cells assessed as inhibition of viral replication. The format is functional. In short, it runs like this: as §3

On to `C[C@H](Cn1cnc2c(N)ncnc21)OCP(=O)([O-])[S-].[Na+].[Na+]` (stereo not given in full), for which the “Ratio EC50” value in [1] came out at 1.5; in data set [2] it was 0.14; in [4] it was 0.51. For the same compound, in data set [3], the CC50 was over 250 µM. The Activity in data set [5] is 77%.
As for `Nc1ncnc2c1ncn2CCOCP(=O)([O-])[S-].[Na+].[Na+]` (stereo not given), the “Ratio EC50” value in data set [6] is 0.29; in the data set with Hepatitis B virus it was 1.5; in data set [7], 1.06; in data set [8], 2.96. In addition, in the data set with CCRF-CEM, the CC50 is 233 µM.
